Measured values pooled from the literature.
Protocols differ between the studies behind these lines.
Organism: Plasmodium falciparum
Observed: parasite growth

Compound	method	strain	time	notes	EC50 [nM]
COc1ccc(-n2ccnc2SCC(=O)Nc2cccc(C(F)(F)F)c2)c(OC)c1	SYBR Green	3D7			88.5
CCN(CC)CCCC(C)Nc1ccnc2cc(Cl)ccc12 (stereo not drawn)	SYBR Green	TM90	72 h	drug-resistant strain, blood stage	89
COCC(C)n1c(SCC(=O)Nc2cc(C(F)(F)F)ccc2Cl)nc2ccccc2c1=O (stereo not drawn)	SYBR Green	3D7			356
CN1CCCN(S(=O)(=O)c2ccc(-c3ccc4ncnc(Nc5ccc(OCc6cccc(F)c6)c(Cl)c5)c4c3)cc2)CC1	SYBR Green	W2		drug-resistant strain, blood stage	52
COc1cc2[nH]c(C)c(-c3ccccc3)c(=O)c2cc1Cl		W2		drug-resistant strain, blood stage	26.2
Cc1cc(N[C@H]2CCc3ccc(Cl)cc3C2)n2nc(C(C)(F)F)nc2n1		HB3		drug-resistant strain, blood stage	0.47
Fc1cccc(COc2ccc(Nc3ncnc4ccc(-c5cccc(N6CCOCC6)c5)cc34)cc2Cl)c1	SYBR Green	W2		drug-resistant strain, blood stage	680
Cc1c2oc3c(C)ccc(C(=O)N[C@@H]4C(=O)N[C@H](C(C)C)C(=O)N5CCC[C@H]5C(=O)N(C)CC(=O)N(C)[C@@H](C(C)C)C(=O)O[C@@H]4C)c3nc-2c(C(=O)N[C@@H]2C(=O)N[C@H](C(C)C)C(=O)N3CCC[C@H]3C(=O)N(C)CC(=O)N(C)[C@@H](C(C)C)C(=O)O[C@@H]2C)c(N)c1=O	SYBR Green	3D7		blood stage	1000
COc1cc2[nH]c(C)c(-c3ccc(Oc4ccc(OC(F)(F)F)cc4)cc3)c(=O)c2cc1Cl	SYBR Green	TM90	72 h	drug-resistant strain, blood stage	1
Cc1cc(NC2Cc3cc(F)c(F)cc3C2)n2nc(C(C)(F)F)nc2n1		K1		drug-resistant strain, blood stage	49
O=C1C(O)=C([C@H]2CC[C@H](c3ccc(Cl)cc3)CC2)C(=O)c2ccccc21	SYBR Green	D6	72 h	blood stage	< 0.25
Cc1cc(Nc2ccc(Cl)c(Cl)c2)n2nc(C)nc2n1	SYBR Green	3D7			106
